Sampled rows, rich in hits. Any-hit rate of the full collection: about 1.2%.
Tb hexokinase – T. brucei hexokinase 1 inhibition; recombinant TbHK1, G6PDH-coupled NADH A340; inhibition, % at 10 µM; 220,000 tested, 0.11% active; AID 1430;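 active means inhibition of 50% or more in the single-dose primary screen; inactive means inhibition below 50%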
PfG6PD inh – PfG6PD (Plasmodium falciparum) enzyme inhibition; inhibition, % at 20 µM; AID 504690; 350,000 tested, 0.78% active; PfGluPho enzyme, NADPH resazurin-diaphorase fluorescence;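 active means inhibition reaching at least a set limit at 20 µM in the primary screen, cut at about 59% in these data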;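 further: 0% = DMSO wells with substrate and 100% = DMSO wells lacking glucose-6-phosphate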
HKDC1 inhibitor – HKDC1 (human) hexokinase inhibition; recombinant HKDC1, G6PDH/diaphorase resazurin coupled fluorescence; inhibition, % at 20 µM; 340,000 tested, 0.16% active;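 active means inhibition above about 35% when tested at 20 µM, limit read from the data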;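 further: plate controls were DMSO wells with enzyme for no effect and DMSO wells lacking enzyme for full effect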
Target sequence (Q2TB90 whole entry, looked up): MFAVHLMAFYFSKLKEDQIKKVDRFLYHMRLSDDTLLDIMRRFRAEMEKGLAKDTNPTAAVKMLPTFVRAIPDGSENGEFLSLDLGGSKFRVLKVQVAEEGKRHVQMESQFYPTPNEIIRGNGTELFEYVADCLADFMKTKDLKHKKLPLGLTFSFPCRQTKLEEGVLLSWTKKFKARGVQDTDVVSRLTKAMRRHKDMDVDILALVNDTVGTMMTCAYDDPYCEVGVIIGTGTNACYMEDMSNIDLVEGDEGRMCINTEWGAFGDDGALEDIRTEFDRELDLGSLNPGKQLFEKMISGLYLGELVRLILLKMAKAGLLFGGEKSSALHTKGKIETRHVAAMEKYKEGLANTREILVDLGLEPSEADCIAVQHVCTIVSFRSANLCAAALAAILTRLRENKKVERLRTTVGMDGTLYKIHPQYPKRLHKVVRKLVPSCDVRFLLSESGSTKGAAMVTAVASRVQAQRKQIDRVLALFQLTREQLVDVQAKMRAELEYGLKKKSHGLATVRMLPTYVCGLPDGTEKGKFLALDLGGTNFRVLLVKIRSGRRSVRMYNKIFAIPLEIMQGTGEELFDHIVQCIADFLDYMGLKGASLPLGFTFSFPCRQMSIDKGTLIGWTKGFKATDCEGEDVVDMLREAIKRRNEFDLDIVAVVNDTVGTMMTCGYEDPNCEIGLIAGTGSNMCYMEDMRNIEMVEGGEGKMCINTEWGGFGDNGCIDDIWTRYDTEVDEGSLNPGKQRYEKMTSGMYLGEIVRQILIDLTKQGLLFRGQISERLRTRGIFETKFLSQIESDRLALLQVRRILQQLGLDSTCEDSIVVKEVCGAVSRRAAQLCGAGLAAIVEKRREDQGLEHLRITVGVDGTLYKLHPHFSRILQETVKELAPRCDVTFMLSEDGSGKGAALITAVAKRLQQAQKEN
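Test system: Recombinant HKDC1 (HK5) hexokinase enzyme, produced in-house | Input: HKDC1 at 5 µg/mL | Buffer or medium: Tris pH 8.0 buffer with MgCl2, Tween-20, BSA, BME | Schedule: 90 min reaction incubation at room temperature, dark | Technique: Resazurin-to-resorufin fluorescence via G6PDH and diaphorase coupling, 525/613 nm | Controls: DMSO wells with and without enzyme mix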
Diaphorase inh – diaphorase inhibition or chemical oxidation counter-screen; diaphorase resazurin-to-resorufin fluorescence, NADH, 16 min; bacterial (C. kluyveri) enzyme, not human; inhibition, % at 20 µM; 190,000 tested, 0.69% active; AID 1217;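 active means primary screen inhibition at 20 µM above a set limit, cut at about 50% in these data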;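 further: plate controls were DMSO with full reaction for no effect and wells lacking NADH for full effect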
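Benchmarks: positive control wells lacking NADH, neutral wells with DMSO only. System: bacterial diaphorase enzyme (C. kluyveri). Input: 0.14 U/mL diaphorase, enzyme working solution. Detection: resorufin fluorescence, excitation 544 nm, emission 590 nm. Times: 16-min room-temperature incubation before reading.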
G6PDH CS – inhibits Leuconostoc G6PDH, flagging false hits in G6PDH-based assays; Purified L. mesenteroides G6PDH, diaphorase/resazurin coupled fluorescence, 45 min; inhibition, % at 5 µM; 200,000 tested, 0.12% active; in the data active means inhibition above about 50%
HKDC1 act conf2 – HKDC1 (human) activation, single-dose confirmed; shares compounds with HKDC1 inhibitor; recombinant HKDC1, G6PDH/diaphorase resazurin fluorescence; hits give low values; inhibition, % at 20 µM; 740 tested, 14% active; AID 504708;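 active means inhibition at or below a set negative limit, negative inhibition meaning the enzyme was activated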
PfG6PD confirm – PfG6PD inhibition, single-dose confirmed | shares compounds with PfG6PD inh | recombinant PfGluPho, NADPH-diaphorase-resazurin fluorescence | inhibition, % at 20 µM | 2,400 tested, 34% active;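 active means inhibition of at least 50% at 20 µM in any single replicate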;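 further: 0% = DMSO with substrate and 100% = DMSO lacking glucose-6-phosphate substrate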
Diaph ctr 10uM – inhibits diaphorase or oxidizes, flagging false PfG6PD hits | shares compounds with PfG6PD inh | diaphorase-coupled resazurin reduction, fluorescence, NADPH 10 uM | inhibition, % at 20 µM | 820 tested, 39% active | AID 504862;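 active means average inhibition reaching 50% or more with the compound at 20 µM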;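 further: resorufin red fluorescence formed as diaphorase reduces resazurin using NADPH; 0% = DMSO with enzyme and 100% = DMSO without enzyme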
Diaphorase 30uM – inhibits diaphorase or oxidizes, flagging false PfG6PD hits. shares compounds with PfG6PD inh. Diaphorase/resazurin coupled assay, resorufin fluorescence, 30 uM NADPH. inhibition, % at 20 µM. 820 tested, 29% active. AID 504863;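 active means inhibition averaging 50% or more, tested at 20 µM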;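 further: 0% = DMSO with enzyme and 100% = DMSO wells lacking diaphorase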
An asterisk follows results filed as active.

For CC(=O)N(C1=C(N2CCOCC2)C(=O)c2ccccc2C1=O)c1ccc(C(=O)O)cc1 the results were Tb hexokinase -7, PfG6PD inh 50 and HKDC1 inhibitor 19.
`Clc1ncnc2scc(-c3ccccc3)c12` gave Tb hexokinase 1, PfG6PD inh -2, HKDC1 inhibitor -4, Diaphorase inh 7 and G6PDH CS -5.
O=C(Nc1ccc2c(c1)OCCO2)c1cc2ccccc2o1 was read as Tb hexokinase -10, PfG6PD inh 72*, HKDC1 inhibitor -9, Diaphorase inh 19, G6PDH CS -1 and PfG6PD confirm 28.
For O=C(N/N=C/c1ccc(O)c2ncccc12)c1cccc(Br)c1 the results were Tb hexokinase -10, PfG6PD inh -1, HKDC1 inhibitor -36, Diaphorase inh 16, G6PDH CS -4 and HKDC1 act conf2 -18.
For CN(C)Cc1cc(O)c(CN(C)C)cc1O the results were Tb hexokinase 4, PfG6PD inh 78*, HKDC1 inhibitor 47*, HKDC1 act conf2 70, PfG6PD confirm 88*, Diaph ctr 10uM 43 and Diaphorase 30uM 17.
Cc1cc(C)nc(/N=c2/ssnc2Cl)c1 was read as Tb hexokinase 18, PfG6PD inh 98*, HKDC1 inhibitor -137, Diaphorase inh 25, G6PDH CS 6, HKDC1 act conf2 -84* and PfG6PD confirm 26.
`CCCc1nc2oc(C(=O)OCC)c(N)c2c2c1COC(C)(C)C2` gave Tb hexokinase -21, PfG6PD inh 7, HKDC1 inhibitor 10, Diaphorase inh 12 and G6PDH CS 2.
Screening CCCC(=O)NC1=C(Cl)C(=O)c2ccccc2C1=O returned PfG6PD inh 128*, HKDC1 inhibitor 60*, HKDC1 act conf2 81, PfG6PD confirm 116*, Diaph ctr 10uM 99* and Diaphorase 30uM 97*.
Cc1[nH]n(-c2ccccc2)c(=O)c1C=Nc1ccc(S(=O)(=O)N=C(N)N)cc1 was read as Tb hexokinase -17, PfG6PD inh -4 and HKDC1 inhibitor 10.
For O=C(CSC(=O)c1ccccc1)Nc1ccccc1F the results were PfG6PD inh 63*, HKDC1 inhibitor -10 and PfG6PD confirm 13.
Screening O=C(N/N=C/c1ccc(-c2ccc(S(=O)(=O)Nc3ncccn3)cc2)o1)c1cc2ccccc2cc1O returned Tb hexokinase -36, PfG6PD inh -53, HKDC1 inhibitor 33, Diaphorase inh 41, G6PDH CS 17 and HKDC1 act conf2 -22.
`Cc1cc(C)c2c(=N)c3ccccc3n(CCCCCCCCn3c4ccccc4c(=N)c4c(C)cc(C)nc43)c2n1` gave PfG6PD inh 76*, HKDC1 inhibitor 74*, HKDC1 act conf2 23, PfG6PD confirm 51*, Diaph ctr 10uM 3 and Diaphorase 30uM 0.
For Cc1ccc(S(=O)(=O)Nc2ccccc2-c2ccccc2)cc1 the results were Tb hexokinase 8, PfG6PD inh 76*, HKDC1 inhibitor 3, Diaphorase inh 13, G6PDH CS 9 and PfG6PD confirm 32.
For CCn1c2ccccc2c2nnc(SCc3ccc(C(=O)OC)o3)nc21 the results were Tb hexokinase -24, PfG6PD inh 27, HKDC1 inhibitor 29, Diaphorase inh 37, G6PDH CS 5 and HKDC1 act conf2 21.
COC(=O)c1cc(C)nc2c1C(=O)C(=O)C=C2N1CCOCC1 was read as PfG6PD inh 105*, HKDC1 inhibitor 68*, HKDC1 act conf2 66, PfG6PD confirm 101*, Diaph ctr 10uM 99* and Diaphorase 30uM 103*.
COc1cc(/C=C2\SC(c3ccc(C)cc3)=NC2=O)cc(OC)c1O was read as Tb hexokinase -21, PfG6PD inh 75*, HKDC1 inhibitor 48*, Diaphorase inh 66*, G6PDH CS -67, HKDC1 act conf2 32, PfG6PD confirm 53*, Diaph ctr 10uM 7 and Diaphorase 30uM 13.
Screening Cc1cccc(-n2ncc3c(NC4CCCCC4)ncnc32)c1 returned Tb hexokinase 2, PfG6PD inh 66*, HKDC1 inhibitor 2, Diaphorase inh 6, G6PDH CS -1 and PfG6PD confirm 7.
`O=[N+]([O-])c1ccc(Nc2ccccc2)c2nonc12` gave PfG6PD inh -13 and HKDC1 inhibitor 8.
For C=CCNC(=O)C1CCN(S(=O)(=O)c2ccc3ccccc3c2)CC1 the results were PfG6PD inh -8 and HKDC1 inhibitor -1.
For C/C(=N\Nc1cccc(Cl)c1)c1ccncc1 the results were Tb hexokinase -11, PfG6PD inh 78*, HKDC1 inhibitor 1, Diaphorase inh 0, G6PDH CS 0 and PfG6PD confirm 33.
For O=C(c1ccncc1)c1ccc(N2CCN(C3CC(=O)N(Cc4cccs4)C3=O)CC2)cc1 (stereo not drawn) the results were Tb hexokinase -11, PfG6PD inh -5, HKDC1 inhibitor 8, Diaphorase inh 14 and G6PDH CS 1.
Cc1cc(C)n(CCC(=O)N/N=C/c2ccc(O)cc2O)n1 was read as Tb hexokinase -18, PfG6PD inh -18, HKDC1 inhibitor -42, Diaphorase inh 15, G6PDH CS -9 and HKDC1 act conf2 -36.
CCn1c2ccccc2c2nnc(SCc3ccccc3)nc21 was read as Tb hexokinase 4, PfG6PD inh 30, HKDC1 inhibitor 4, Diaphorase inh 28 and G6PDH CS -45.
COc1ccc(NC(=O)Cn2c([N+](=O)[O-])cnc2C)c(OC)c1 was read as PfG6PD inh -1.
Nc1ccn([C@@H]2O[C@H](CNC(=O)[C@@H](Cc3cccnc3)NC=O)[C@@H](O)[C@H]2O)c(=O)n1 was read as PfG6PD inh -2.
O=C1C(Nc2ccc(O)cc2)=C/C(=N/S(=O)(=O)c2cccs2)c2ccccc21 was read as Tb hexokinase 1, PfG6PD inh 114*, HKDC1 inhibitor 60*, Diaphorase inh -12, G6PDH CS 47, HKDC1 act conf2 57, PfG6PD confirm 60*, Diaph ctr 10uM 67* and Diaphorase 30uM 65*.

High-throughput results: PubChem BioAssay, several laboratories
